Ins promoter up = MIN6 insulin promoter up-regulation. AID 1625. 190,000 tested, 0.3% active. z-score at 5 µM. MIN6 insulin promoter-GFP reporter, high-content imaging; stronger effect = higher value;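 active = z-score above 3 at 5 µM with at least 500 cells counted in the well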
b-catenin transl = alters nuclear translocation of beta-catenin in HeLa cells. 190,000 tested, 0.3% active. nuclear translocation activity, % at 5 µM. immunofluorescence imaging;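 active = nuclear translocation activity above 50% at 5 µM, with a well cell count of 50 or more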;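 also: per-cell ratio of nuclear to cytoplasmic median beta-catenin stain intensity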
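Test system: human HeLa cells, endogenous beta-catenin. Times: 24 h compound exposure, 37°C. Measured by: beta-catenin immunofluorescence imaging with DAPI.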
Wee1 stabilizer = blocks degradation of human Wee1 kinase; P30291; 220,000 tested, 1.2% active; HeLa Luc-Wee1K328M stability, luciferase luminescence; 100% = proteasome inhibitor MG132 effect; AID 1321; reporter increase, % at 5 µM;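 active = activation above the mean of all tested compounds plus 3 SD, set per screening run, cut at about 8.8% in these data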;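 also: cells exposed to compound for 20 h before luminescence read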
Target sequence (P30291 whole entry K328M): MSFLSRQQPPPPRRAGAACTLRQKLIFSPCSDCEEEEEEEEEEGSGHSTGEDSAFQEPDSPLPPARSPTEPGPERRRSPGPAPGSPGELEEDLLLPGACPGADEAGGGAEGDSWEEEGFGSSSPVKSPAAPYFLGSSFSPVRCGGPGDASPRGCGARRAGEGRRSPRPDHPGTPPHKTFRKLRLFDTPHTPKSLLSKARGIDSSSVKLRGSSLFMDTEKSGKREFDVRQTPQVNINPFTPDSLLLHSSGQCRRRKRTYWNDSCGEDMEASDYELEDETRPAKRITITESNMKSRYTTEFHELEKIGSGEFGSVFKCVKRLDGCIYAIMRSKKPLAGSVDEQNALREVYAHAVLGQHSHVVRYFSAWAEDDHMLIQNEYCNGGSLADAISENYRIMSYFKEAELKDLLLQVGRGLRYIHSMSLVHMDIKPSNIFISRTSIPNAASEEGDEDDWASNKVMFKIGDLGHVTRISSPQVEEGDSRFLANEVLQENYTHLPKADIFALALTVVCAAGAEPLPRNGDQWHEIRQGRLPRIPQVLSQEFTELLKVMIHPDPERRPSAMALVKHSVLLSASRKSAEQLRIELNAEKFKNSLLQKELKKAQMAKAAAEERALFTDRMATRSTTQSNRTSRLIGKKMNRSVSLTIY
MT stabilize HCS = microtubule stabilization, imaging screen. HeLa tubulin immunostaining HCS, 24 h; share of cells brighter than vehicle mean+2SD. % tubulin-high responders, % at 10 µM. 200,000 tested, 0.83% active;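 active = plate Z-score above 3 for both tubulin-high and condensed-nucleus cell shares, with cell loss under 80%, at 10 µM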;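 also: anti alpha tubulin signal scored within the nucleus-defined area of each cell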
Autophagy mod = modulators of autophagy; 190,000 tested, 0.98% active; MEF GFP-LC3 puncta imaging; test concentration mostly 10 µM; calls only at 10 µM (by protocol);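 active = percentage of spot-positive cells more than 3 SD above its plate mean, without a fluorescence outlier flag or 80% toxicity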
A number is an active result. Most compounds without a hit are left out; they make up all but 2.9% or so of the library.

Screening CCc1ccc(C2=NN(CCC(=O)NCc3cccs3)C(=O)CC2)cc1 returned Ins promoter up inactive, b-catenin transl inactive, Wee1 stabilizer inactive, MT stabilize HCS inactive and Autophagy mod inactive.
COCCNC(=O)/C(C#N)=C/c1ccc(OCc2ccccc2)cc1 was read as Ins promoter up inactive, b-catenin transl inactive, Wee1 stabilizer inactive, MT stabilize HCS inactive and Autophagy mod inactive.
`COc1ccccc1NC(=O)c1c(N=Cc2c(O)ccc3ccccc23)cnn1C` gave Ins promoter up inactive, b-catenin transl inactive and Wee1 stabilizer 9.0.
For CCCCN1CNC(=S)N(c2ccc(C(=O)OCC)cc2)C1 the results were Ins promoter up inactive, b-catenin transl inactive, Wee1 stabilizer inactive, MT stabilize HCS inactive and Autophagy mod inactive.
Screening Cc1cccc(-n2c(CNC(=O)c3cccc([N+](=O)[O-])c3C)n[nH]c2=S)c1 returned Ins promoter up inactive, b-catenin transl inactive, Wee1 stabilizer inactive, MT stabilize HCS 13.7 and Autophagy mod inactive.
CCN(CCO)Cc1csc2ccc(C(C)(C)C)cc12 was read as Ins promoter up inactive, b-catenin transl inactive, Wee1 stabilizer inactive, MT stabilize HCS inactive and Autophagy mod inactive.
For CNc1nc(-c2c[nH]c3ccccc23)cs1 the results were Ins promoter up inactive, Wee1 stabilizer inactive, MT stabilize HCS inactive and Autophagy mod inactive.
`CCN(CC)c1ccc(-c2nn3c(-c4n[nH]c5c4CCC5)nnc3s2)cc1` gave Ins promoter up inactive, b-catenin transl 64.9, Wee1 stabilizer inactive, MT stabilize HCS 22.5 and Autophagy mod inactive.
Screening CN(C)/C=C/C(=O)c1cnc(-c2ccccc2)s1 returned Ins promoter up inactive, b-catenin transl inactive, Wee1 stabilizer 10.1, MT stabilize HCS inactive and Autophagy mod inactive.
Screening CC(/C=N/NC(=O)c1cc(-c2ccncc2)nc2ccccc12)=C\c1ccco1 returned b-catenin transl inactive, Wee1 stabilizer inactive, MT stabilize HCS 16.2 and Autophagy mod active.
`Cc1ccc(C(=O)NN(C)c2nc3ccccc3nc2C(F)(F)F)cc1` gave Ins promoter up inactive, b-catenin transl inactive, Wee1 stabilizer inactive, MT stabilize HCS 41 and Autophagy mod inactive.
For Nc1nnc(-c2ccccc2[N+](=O)[O-])o1 the results were Ins promoter up inactive, b-catenin transl inactive, Wee1 stabilizer inactive, MT stabilize HCS inactive and Autophagy mod inactive.
For COCCNC(=O)CN(c1cc(C(F)(F)F)ccc1Cl)S(C)(=O)=O the results were Ins promoter up inactive, b-catenin transl inactive, Wee1 stabilizer 10.1, MT stabilize HCS inactive and Autophagy mod inactive.
Screening Cc1ccc2[nH]c(=O)c(CN(CC3COCCO3)C(=O)Nc3ccccc3F)cc2c1 (stereo not given) returned Ins promoter up inactive, b-catenin transl inactive, Wee1 stabilizer inactive, MT stabilize HCS inactive and Autophagy mod inactive.
Screening Cc1ccc(-c2csc(NC(=O)CCNC(=O)c3ccccc3Cl)n2)cc1 returned Ins promoter up inactive, Wee1 stabilizer inactive, MT stabilize HCS inactive and Autophagy mod inactive.
`CN(C)CCCN1C(=O)CSC1c1ccccc1` (stereo not given) gave Ins promoter up inactive, b-catenin transl inactive, Wee1 stabilizer inactive and MT stabilize HCS inactive.
For Cc1ccc(-n2ncc(Br)c(Br)c2=O)cc1 the results were Ins promoter up inactive, b-catenin transl inactive, Wee1 stabilizer inactive, MT stabilize HCS inactive and Autophagy mod active.
`CSc1nc(Oc2ccc3ccccc3c2)c2sccc2n1` gave Ins promoter up inactive, b-catenin transl 86.2, Wee1 stabilizer inactive, MT stabilize HCS 41.0 and Autophagy mod inactive.
`CC1(C)Cc2c(sc3ncnc(NNC(=S)NCc4ccccc4)c23)CO1` gave Ins promoter up inactive, b-catenin transl inactive, Wee1 stabilizer inactive, MT stabilize HCS 29 and Autophagy mod inactive.
For Cn1c(=O)n(C)c2cc(NC(=O)COc3ccc(Cl)cc3)ccc21 the results were Ins promoter up 3, b-catenin transl inactive, Wee1 stabilizer inactive, MT stabilize HCS inactive and Autophagy mod inactive.
O=C(N/N=C/c1c(Nc2cccc(C(F)(F)F)c2)nc2ccccn2c1=O)c1ccccc1[N+](=O)[O-] was read as Ins promoter up inactive, b-catenin transl inactive, Wee1 stabilizer inactive, MT stabilize HCS inactive and Autophagy mod inactive.

Screens as filed in PubChem BioAssay.
